Source: ChEMBL document CHEMBL4177755, “Combating Drug-Resistant Fungi with Novel Imperfectly Amphipathic Palindromic Peptides” (J Med Chem, 2018)

Key:
Assay type in all cases: functional
Escherichia coli [1] = experiment: Antibacterial activity against Escherichia coli ATCC 25922 after 18 hrs in presence of 50% human heat-inactivated serum by broth dilution method
Escherichia coli [2] = experiment: Antibacterial activity against Escherichia coli ATCC 25922 after 18 hrs in presence of 25% human heat-inactivated serum by broth dilution method
[3] = tested on: Staphylococcus epidermidis; experiment: Bactericidal activity against Staphylococcus epidermidis ATCC 12228
In short: (§1)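 Wells from the 24 h, 37 °C MHB microdilution plates (bacteria at a final (0.5−1) × 10^5 CFU/mL; peptide diluted in 0.2% BSA) were plated on agar and incubated overnight. MBC is the lowest concentration killing >99.9% of cells. Each test was reproduced at least 3 times.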

Staphylococcus aureus [4] = experiment: Bactericidal activity against methicillin-resistant Staphylococcus aureus ATCC 4330
In short: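 Bacteria at (0.5−1) × 10^5 CFU/mL in MHB were exposed to serially diluted peptide (0.2% BSA) for 24 h at 37 °C, then 50 μL aliquots were plated on agar overnight. MBC is the lowest concentration killing >99.9% of cells. At least 3 repeats.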

Escherichia coli [5] = experiment: Antibacterial activity against Escherichia coli ATCC 25922 after 18 hrs in presence of NH4Cl by broth dilution method
Escherichia coli [6] = experiment: Antibacterial activity against Escherichia coli ATCC 25922 after 18 hrs in presence of 12.5% human heat-inactivated serum by broth dilution method
Staphylococcus aureus [7] = experiment: Antibacterial activity against Staphylococcus aureus ATCC 25923 after 24 hrs
In short: (§2)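 Modified NCCLS broth microdilution. Mid-log bacteria at (0.5−1) × 10^5 CFU/mL in MHB were mixed 1:1 with peptide serially diluted in 0.2% BSA and incubated 24 h at 37 °C. Absorbance was read at 492 nm; MIC is the lowest concentration inhibiting 95% of growth. At least 3 repeats.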

Salmonella typhimurium [8] = experiment: Bactericidal activity against Salmonella typhimurium ATCC 14028; settings: Salmonella enterica subsp. enterica serovar Typhimurium; in short: as §1
Staphylococcus aureus [9] = experiment: Antibacterial activity against methicillin-resistant Staphylococcus aureus ATCC 4330 after 24 hrs; in short: as §2
Escherichia coli [10] = experiment: Antibacterial activity against Escherichia coli ATCC 25922 after 18 hrs in presence of ZnCl2 by broth dilution method
Escherichia coli [11] = experiment: Antibacterial activity against Escherichia coli ATCC 25922 after 18 hrs in presence of FeCl3 by broth dilution method
Escherichia coli [12] = experiment: Antibacterial activity against Escherichia coli ATCC 25922 after 18 hrs in presence of CaCl2 by broth dilution method
[13] = tested on: Salmonella enterica subsp. enterica serovar Pullorum; experiment: Bactericidal activity against Salmonella pullorum ATCC 7913; in short: as §1
[14] = tested on: Staphylococcus epidermidis; experiment: Antibacterial activity against Staphylococcus epidermidis ATCC 12228 after 24 hrs
In short: (§3)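 Broth microdilution. Mid-log bacteria in MHB at a final (0.5−1) × 10^5 CFU/mL were mixed with equal volumes of peptide serially diluted in 0.2% BSA. Plates were incubated 24 h at 37 °C and read at A492. MIC is the lowest concentration inhibiting 95% of growth. Each test was repeated at least 3 times.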

Escherichia coli [15] = experiment: Antibacterial activity against Escherichia coli ATCC 25922 after 18 hrs in presence of MgCl2 by broth dilution method
Escherichia coli [16] = experiment: Antibacterial activity against Escherichia coli ATCC 25922 after 24 hrs; in short: as §3
Salmonella typhimurium [17] = experiment: Antibacterial activity against Salmonella typhimurium ATCC 14028 after 24 hrs; settings: Salmonella enterica subsp. enterica serovar Typhimurium; in short: as §3
Escherichia coli [18] = experiment: Antibacterial activity against Escherichia coli 1005 after 24 hrs; in short: as §3
Escherichia coli [19] = experiment: Antibacterial activity against Escherichia coli ATCC 25922 after 18 hrs in presence of NaCl by broth dilution method
Staphylococcus aureus [20] = experiment: Antibacterial activity against Staphylococcus aureus ATCC 29213 after 24 hrs; in short: as §2
Escherichia coli [21] = experiment: Bactericidal activity against Escherichia coli ATCC 25922; in short: as §1
Staphylococcus aureus [22] = experiment: Bactericidal activity against Staphylococcus aureus ATCC 29213; in short: as §1
Escherichia coli [23] = experiment: Bactericidal activity against Escherichia coli 1005; in short: as §1
[24] = tested on: Salmonella enterica subsp. enterica serovar Pullorum; experiment: Antibacterial activity against Salmonella pullorum ATCC 7913 after 24 hrs; in short: as §3
Escherichia coli [25] = experiment: Antibacterial activity against Escherichia coli ATCC 25922 after 18 hrs in presence of KCl by broth dilution method
Staphylococcus aureus [26] = experiment: Bactericidal activity against Staphylococcus aureus ATCC 25923; in short: as §1

Question: GENTAMICIN was tested. Which MIC (Escherichia coli [1]) did it give?
Answer: Its MIC is 2 µM.

Question: And the MIC (Escherichia coli [2])?
Answer: The MIC was 1 µM.

Question: And the MBC99.9 [3]?
Answer: Its MBC99.9 is 1 µM.

Question: And the MBC99.9 (Staphylococcus aureus [4])?
Answer: Its MBC99.9 is 8 µM.

Question: What about the MIC (Escherichia coli [5]) of the same sequence?
Answer: The MIC was 2 µM.

Question: What about the MIC (Escherichia coli [6]) of the same sequence?
Answer: The MIC was 1 µM.

Question: And the MIC95 (Staphylococcus aureus [7])?
Answer: The MIC95 was 1 µM.

Question: What about the MBC99.9 (Salmonella typhimurium [8]) of the same sequence?
Answer: Its MBC99.9 is 4 µM.

Question: What about the MIC95 (Staphylococcus aureus [9]) of the same sequence?
Answer: Its MIC95 is 8 µM.

Question: What about the MIC (Escherichia coli [10]) of the same sequence?
Answer: The MIC was 2 µM.

Question: And the MIC (Escherichia coli [11])?
Answer: Its MIC is 1 µM.

Question: What about the MIC (Escherichia coli [12]) of the same sequence?
Answer: The MIC was 1 µM.

Question: What about the MBC99.9 [13] of the same sequence?
Answer: The MBC99.9 was 2 µM.

Question: And the MIC95 [14]?
Answer: The MIC95 was 0.5 µM.

Question: What about the MIC (Escherichia coli [15]) of the same sequence?
Answer: Its MIC is 1 µM.

Question: And the MIC95 (Escherichia coli [16])?
Answer: The MIC95 was 1 µM.

Question: What about the MIC95 (Salmonella typhimurium [17]) of the same sequence?
Answer: The MIC95 was 2 µM.

Question: What about the MIC95 (Escherichia coli [18]) of the same sequence?
Answer: Its MIC95 is 0.5 µM.

Question: What about the MIC (Escherichia coli [19]) of the same sequence?
Answer: Its MIC is 2 µM.

Question: What about the MIC95 (Staphylococcus aureus [20]) of the same sequence?
Answer: Its MIC95 is 1 µM.

Question: And the MBC99.9 (Escherichia coli [21])?
Answer: Its MBC99.9 is 2 µM.

Question: What about the MBC99.9 (Staphylococcus aureus [22]) of the same sequence?
Answer: Its MBC99.9 is 1 µM.

Question: And the MBC99.9 (Escherichia coli [23])?
Answer: Its MBC99.9 is 1 µM.

Question: And the MIC95 [24]?
Answer: Its MIC95 is 1 µM.

Question: And the MIC (Escherichia coli [25])?
Answer: The MIC was 1 µM.

Question: And the MBC99.9 (Staphylococcus aureus [26])?
Answer: The MBC99.9 was 1 µM.
